Laboratory results: ChEMBL document CHEMBL1142866, “Synthesis and preliminary evaluation of 18F- or 11C-labeled bicyclic nucleoside analogues as potential probes for imaging varicella-zoster virus thymidine kinase gene expression using positron emission tomography” (J Med Chem, 2007)

Experiments:
[1] = Biodistribution in spleen/pancreas of NMRI mouse assessed as standard uptake value after 60 mins; format: ADME, organism-based; settings: in vivo, 1 h
Liver [2] = test: Biodistribution in liver of NMRI mouse assessed as standard uptake value after 60 mins; format: ADME, organism-based; settings: in vivo, 1 h
Blood [3] = test: Biodistribution in blood of NMRI mouse after 2 mins; format: ADME, organism-based; settings: in vivo
Method in brief: (§1)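 Male NMRI mice (30-40 g) under ketamine/xylazine i.p. anesthesia received 0.1 mL of HPLC-purified 18F tracer (0.1 mCi/mL) or 11C tracer (1 mCi/mL) in water for injection via tail vein. Killed by decapitation at 2 or 60 min (n = 3 per time). Blood, organs and carcass weighed and gamma-counted. %ID = organ cpm/total cpm recovered. Blood mass taken as 7% of body mass. Mean ± SD.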

[4] = Drug uptake in human 293T cells transduced with VZV-tk gene after 3 hrs; format: ADME, cell-based; settings: hek-293t
Method in brief: (§2)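 Lentivirally transduced 293T cells (VZV-tk or LacZ control) plated in triplicate at 200 000 cells/well. After 24 h, 0.25 mL fresh medium with 5 µCi of the 18F tracer (3 h) or 30 µCi of the 11C tracer (1 h) added; 37 °C, 5% CO2. Cells washed thrice with ice-cold PBS, lysed, gamma-counted. Uptake given as % total radioactivity per mg protein (Bio-Rad assay); n = 3, unpaired two-sided t-test.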

Intestine [5] = test: Biodistribution in intestine of NMRI mouse after 60 mins; format: ADME, organism-based; settings: in vivo, 1 h; method in brief: as §1
[6] = Biodistribution in spleen/pancreas of NMRI mouse after 2 mins; format: ADME, organism-based; settings: in vivo; method in brief: as §1
Liver [7] = test: Biodistribution in liver of NMRI mouse after 60 mins; format: ADME, organism-based; settings: in vivo, 1 h; method in brief: as §1
Liver [8] = test: Biodistribution in liver of NMRI mouse assessed as standard uptake value after 2 mins; format: ADME, organism-based; settings: in vivo
Kidney [9] = test: Biodistribution in kidney of NMRI mouse after 60 mins; format: ADME, organism-based; settings: in vivo, 1 h; method in brief: as §1
Brain [10] = test: Biodistribution in brain of NMRI mouse assessed as standard uptake value after 2 mins; format: ADME, organism-based; settings: in vivo
[11] = Biodistribution in urine of NMRI mouse after 2 mins; format: ADME, organism-based; settings: in vivo; method in brief: as §1
Heart [12] = test: Biodistribution in heart of NMRI mouse assessed as standard uptake value after 60 mins; format: ADME, organism-based; settings: in vivo, 1 h
Blood [13] = test: Biodistribution in blood of NMRI mouse after 60 mins; format: ADME, organism-based; settings: in vivo, 1 h; method in brief: as §1
Blood [14] = test: Biodistribution in blood of NMRI mouse assessed as standard uptake value after 60 mins; format: ADME, organism-based; settings: in vivo, 1 h
[15] = Biodistribution in carcass of NMRI mouse after 2 mins; format: ADME, organism-based; settings: in vivo; method in brief: as §1
[16] = Biodistribution in carcass of NMRI mouse after 60 mins; format: ADME, organism-based; settings: in vivo, 1 h; method in brief: as §1
Heart [17] = test: Biodistribution in heart of NMRI mouse assessed as standard uptake value after 2 mins; format: ADME, organism-based; settings: in vivo
Lung [18] = test: Biodistribution in lung of NMRI mouse assessed as standard uptake value after 60 mins; format: ADME, organism-based; settings: in vivo, 1 h
[19] = Biodistribution in spleen/pancreas of NMRI mouse after 60 mins; format: ADME, organism-based; settings: in vivo, 1 h; method in brief: as §1
[20] = Partition coefficient, log P at pH 7.4; format: physicochemical; settings: octanol/water
Method in brief: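 HPLC-purified radiotracer partitioned between 1-octanol and 0.025 M phosphate buffer pH 7.4. Vortexed 2 min at room temperature, centrifuged 5 min, aliquots of both phases gamma-counted. P = octanol cpm/buffer cpm after density and mass correction; n = 6.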

Lung [21] = test: Biodistribution in lung of NMRI mouse after 60 mins; format: ADME, organism-based; settings: in vivo, 1 h; method in brief: as §1
Lung [22] = test: Biodistribution in lung of NMRI mouse assessed as standard uptake value after 2 mins; format: ADME, organism-based; settings: in vivo
[23] = Ratio of drug uptake in LV-VZVTK-1-P transduced cells to LV-LacZ-I-P transduced 293T cells after 3 hrs; format: ADME, cell-based; settings: human
Method in brief: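 Lentivirally transduced human embryonic kidney 293T cells (VZV-tk vs LacZ control), plated in triplicate at 200 000 cells/well. After 24 h, fresh medium with HPLC-purified [18F] tracer (5 µCi/well), 3 h at 37 °C, 5% CO2. Cells washed three times with ice-cold PBS and lysed. Lysate counted in a gamma counter. Uptake given as % total radioactivity per mg protein (Bio-Rad assay). Ratio is VZV-tk/LacZ; n=3, unpaired Student t-test.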

Blood [24] = test: Biodistribution in blood of NMRI mouse assessed as standard uptake value after 2 mins; format: ADME, organism-based; settings: in vivo
Brain [25] = test: Biodistribution in brain of NMRI mouse assessed as standard uptake value after 60 mins; format: ADME, organism-based; settings: in vivo, 1 h
Brain [26] = test: Biodistribution in brain of NMRI mouse after 2 mins; format: ADME, organism-based; settings: in vivo; method in brief: as §1
Heart [27] = test: Biodistribution in heart of NMRI mouse after 60 mins; format: ADME, organism-based; settings: in vivo, 1 h; method in brief: as §1
Kidney [28] = test: Biodistribution in kidney of NMRI mouse assessed as standard uptake value after 60 mins; format: ADME, organism-based; settings: in vivo, 1 h
Brain [29] = test: Biodistribution in brain of NMRI mouse after 60 mins; format: ADME, organism-based; settings: in vivo, 1 h; method in brief: as §1
Intestine [30] = test: Biodistribution in intestine of NMRI mouse after 2 mins; format: ADME, organism-based; settings: in vivo; method in brief: as §1
[31] = Drug uptake in human 293T cells transduced with LacZ gene after 3 hrs; format: ADME, cell-based; settings: hek-293t; method in brief: as §2
[32] = Biodistribution in urine of NMRI mouse after 60 mins; format: ADME, organism-based; settings: in vivo, 1 h; method in brief: as §1
Liver [33] = test: Biodistribution in liver of NMRI mouse after 2 mins; format: ADME, organism-based; settings: in vivo; method in brief: as §1
[34] = Biodistribution in spleen/pancreas of NMRI mouse assessed as standard uptake value after 2 mins; format: ADME, organism-based; settings: in vivo
Heart [35] = test: Biodistribution in heart of NMRI mouse after 2 mins; format: ADME, organism-based; settings: in vivo; method in brief: as §1
Lung [36] = test: Biodistribution in lung of NMRI mouse after 2 mins; format: ADME, organism-based; settings: in vivo; method in brief: as §1
Kidney [37] = test: Biodistribution in kidney of NMRI mouse assessed as standard uptake value after 2 mins; format: ADME, organism-based; settings: in vivo
Kidney [38] = test: Biodistribution in kidney of NMRI mouse after 2 mins; format: ADME, organism-based; settings: in vivo; method in brief: as §1

- Drug uptake [1]: 0.1
- Drug uptake (Liver [2]): 0.7
- Drug uptake (Blood [3]): 6.2 %ID
- Drug uptake [4]: 2.29%
- Drug uptake (Intestine [5]): 60.5 %ID
- Drug uptake [6]: 1.3 %ID
- Drug uptake (Liver [7]): 4.4 %ID
- Drug uptake (Liver [8]): 3.9
- Drug uptake (Kidney [9]): 1.2 %ID
- Drug uptake (Brain [10]): 0.1
- Drug uptake [11]: 5.7 %ID
- Drug uptake (Heart [12]): 0
- Drug uptake (Blood [13]): 0.4 %ID
- Drug uptake (Blood [14]): 0.1
- Drug uptake [15]: 27.2 %ID
- Drug uptake [16]: 3.8 %ID
- Drug uptake (Heart [17]): 0.6
- Drug uptake (Lung [18]): 0
- Drug uptake [19]: 0.1 %ID
- logD [20]: 1.24
- Drug uptake (Lung [21]): 0.1 %ID
- Drug uptake (Lung [22]): 1.1
- uptake ratio at 3 h [23]: 4.5
- Drug uptake (Blood [24]): 0.9
- Drug uptake (Brain [25]): 0
- Drug uptake (Brain [26]): 0 %ID
- Drug uptake (Heart [27]): 0 %ID
- Drug uptake (Kidney [28]): 0.7
- Drug uptake (Brain [29]): 0 %ID
- Drug uptake (Intestine [30]): 20.7 %ID
- Drug uptake [31]: 0.6%
- Drug uptake [32]: 29.5 %ID
- Drug uptake (Liver [33]): 24.4 %ID
- Drug uptake [34]: 1.4
- Drug uptake (Heart [35]): 0.3 %ID
- Drug uptake (Lung [36]): 0.9 %ID
- Drug uptake (Kidney [37]): 9
- Drug uptake (Kidney [38]): 15.5 %ID
SMILES: O=c1nc2oc(-c3cccc(OCC[18F])c3)cc2cn1[C@H]1C[C@H](O)[C@@H](CO)O1
